STAT3 activator = activators of IL-6 induced STAT3 signaling; U3A cells, IL-6 STAT3-luciferase reporter, luminescence; 100% = signal with IL-6 EC80 alone; activation (% of control), % at 5.6 µM; actives 0.91% (n = 190,000); AID 871;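 active means activation above the screen-wide mean of compound activation plus 3 SD, cut at about 130% in these data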;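 further: 0% = background luminescence of wells with medium and substrate only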
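Material: human STAT1-deficient U3A cells with stable STAT3-luciferase reporter / Probe or stimulus: IL-6 stimulus at 33 ng/mL final / Schedule: 1 h compound pre-exposure, 6 h IL-6 stimulation, 37 °C / Technique: luminescence / Read-out basis: percent of IL-6-only median luminescence / Control set: IL-6-only high control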
ABCB6 inh MLPCN = inhibitors of human ABC transporter ABCB6; Q9NP58; K562-ABCB6 porphyrin accumulation, flow cytometry, 1 h; hits give low values; fluorescence ratio to DMSO, % at 10 µM; actives 0.19% (n = 360,000); AID 602162;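 active means fluorescence ratio to DMSO below 75%, the collection mean minus 3 SD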;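 further: signal is porphyrin accumulated inside mitochondria; 100% equals median channel fluorescence of DMSO control wells; lower ratio means ABCB6 inhibition with less porphyrin fluorescence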
Target sequence (Q9NP58 whole entry, looked up): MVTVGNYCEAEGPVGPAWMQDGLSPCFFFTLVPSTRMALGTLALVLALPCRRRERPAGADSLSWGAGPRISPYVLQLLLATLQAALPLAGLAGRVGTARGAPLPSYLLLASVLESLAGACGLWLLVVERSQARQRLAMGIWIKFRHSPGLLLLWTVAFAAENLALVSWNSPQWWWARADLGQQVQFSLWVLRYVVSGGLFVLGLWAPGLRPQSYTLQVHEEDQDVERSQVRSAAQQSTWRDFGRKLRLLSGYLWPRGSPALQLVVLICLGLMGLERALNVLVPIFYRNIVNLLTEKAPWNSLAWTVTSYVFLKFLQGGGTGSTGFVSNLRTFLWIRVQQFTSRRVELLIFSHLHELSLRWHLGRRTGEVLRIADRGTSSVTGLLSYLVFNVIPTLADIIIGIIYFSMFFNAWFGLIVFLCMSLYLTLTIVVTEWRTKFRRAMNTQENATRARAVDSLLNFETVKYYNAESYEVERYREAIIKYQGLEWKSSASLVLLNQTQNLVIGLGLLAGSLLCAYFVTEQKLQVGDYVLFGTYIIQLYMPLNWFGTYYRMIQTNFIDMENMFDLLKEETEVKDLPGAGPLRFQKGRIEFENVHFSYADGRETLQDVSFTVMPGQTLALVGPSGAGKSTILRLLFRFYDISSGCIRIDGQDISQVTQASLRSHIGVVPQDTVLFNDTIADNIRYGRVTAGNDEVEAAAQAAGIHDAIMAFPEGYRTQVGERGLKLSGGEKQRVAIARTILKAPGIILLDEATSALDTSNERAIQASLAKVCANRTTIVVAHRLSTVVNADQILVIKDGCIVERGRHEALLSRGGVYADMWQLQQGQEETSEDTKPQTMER
AHR activator = human AHR activation. AID 2796. actives 2.5% (n = 320,000). activation, % at 5 µM. P35869. AHR-responsive luciferase reporter cells, luminescence; in the data active means activation above about 47%;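 further: 0% = vehicle wells and 100% = reference agonist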
FXN GAA850 act = increases GAA850 frataxin promoter reporter activity; HEK293 lucGAA850 FXN promoter luciferase reporter, 24 h; percent of 10 µM SAHA response; activation, % at 6 µM; actives 0.56% (n = 360,000);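 active means activation above the average of all compounds screened plus 3 SD, cutoff fixed separately per campaign, cut at about 7.5% in these data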;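 further: 0% = DMSO wells and 100% = 10 µM SAHA wells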
AHR act cf = human AHR activation, confirmation; human cells, AHR-responsive luciferase reporter, luminescence; actives 87% (n = 2,300); AID 2845; shares compounds with AHR activator; activation, % at 9 µM; in the data active means activation above about 49%;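 further: HepG2 hepatoma cells carrying a DRE-driven firefly luciferase reporter; 0% = vehicle wells and 100% = reference agonist wells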
PXR counter = activates human PXR in AHR activator counter-screen | shares compounds with AHR activator | cell-based PXR reporter, luciferase luminescence | activation, % at 11.6 µM | actives 88% (n = 2,300) | AID 434939; in the data active means activation above about 11%;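 further: human hepatoma DPX-2 cells expressing full-length human PXR; 0% = DMSO and 100% = reference agonist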
Starred values were filed as active, the others as inactive; . = not tested or not shown. An excerpt weighted towards active compounds, which were near 3.3% of everything screened.

SMILES	STAT3 activator	ABCB6 inh MLPCN	AHR activator	FXN GAA850 act	AHR act cf	PXR counter
Cc1nnc(Nc2ccccn2)c2ccccc12	92	99	148*	-1	143*	58*
O=c1oc2c(-c3cccc(F)c3)cc(O)cc2s1	104	98	8	6	.	.
Clc1ccc(-c2nc(/C=N/N3CCOCC3)c3ccccn23)cc1	88	105	90*	2	78*	25*
NNC(=O)c1[nH]c2ccccc2c1-c1ccccc1	.	86	94*	-2	17	10
CC(NC(=O)c1cc(F)c(F)c(F)c1F)c1ccc(-n2ccnc2)cc1 (stereo not drawn)	.	101	96*	0	50*	18*
Cc1ccc(NC(=O)CN2C(=O)N/C(=C/c3ccc4c(c3)OCCO4)C2=O)cc1	.	94	7	1	.	.
CCN(CC(=O)NCc1cccs1)S(=O)(=O)c1ccc(F)c(F)c1F	.	98	2	1	.	.
Cc1cc(Nc2ccc(Cl)cc2)n2nnnc2n1	96	98	143*	-1	91*	14*
Cc1nn(-c2ccccc2)c(Cl)c1/C=N/NC(=O)c1cccnc1	100	100	34	1	.	.
CN(Cc1ccccc1)C(=O)c1cnc(Cc2c[nH]c3ccccc23)c(I)c1	.	86	.	-4	.	.
COc1c(C)cccc1C(=O)NC(=S)Nc1ccc2c(c1)Cc1ccccc1-2	96	98	.	-1	.	.
COc1ccc(C(=O)CSc2ccc3nnc(-c4cccnc4)n3n2)cc1	92	106	83*	0	74*	11*
Cc1cc(C)c2c3c(c(-c4ccccc4)n2n1)c(=O)n(C)c(=O)n3C	.	100	.	3	.	.
O=c1[nH]nc(SCc2cc(Cl)ccc2Cl)c(=O)[nH]1	.	96	-1	-1	.	.
CCSc1nc2c(c(=O)[nH]1)C(c1cccnc1)C(C(=O)OC)=C(C)N2 (stereo not drawn)	98	100	4	-2	.	.
Clc1ccc2[nH]c3c(N4CCC5(CC4)OCCO5)ncnc3c2c1	76	.	99*	.	56*	33*
CCC(CO)NC1=C([N+](=O)[O-])C(=O)CC(C)(C)C1 (stereo not drawn)	96	105	-1	3	.	.
O=C(N/N=C/c1c[nH]c2c1ccc1ccccc12)c1ccc([N+](=O)[O-])cc1	102	101	105*	1	79*	11*
Oc1ccc(/C=N/NC(=S)N/N=C/c2ccc(O)cc2)cc1	94	98	9	2	.	.
C/C(=N\NC(=O)c1c(Cl)c(C)nn1C)c1ccc(NC(=O)C2CCC2)cc1	.	102	14	-2	.	.
COc1ccc(-c2[nH]c(-c3ccccc3)nc2SCC(=O)NCc2ccco2)cc1OC	102	98	121*	-3	68*	75*
C/C(=N\Nc1ccc(C)c(Cl)c1)c1ccncc1	.	108	23	0	.	.
CC(C)n1cnc2cc(NCc3nc4ccccc4n3C)ccc21	107	98	91*	5	86*	128*
CN(C)C(=O)C#Cc1ccccc1	.	102	-4	2	.	.
Cc1nnc2c(-c3ccccc3)nc3ccccc3n12	91	95	89*	2	109*	13*
SMILES	STAT3 activator	ABCB6 inh MLPCN	AHR activator	FXN GAA850 act	AHR act cf	PXR counter
O=c1c2ccccc2nc2oc3ccccc3n12	.	92	95*	4	93*	17*
COc1ccccc1N1Cc2ccc(OC)c(OC)c2C1=O	.	100	3	-2	.	.
COc1cccc(Nc2nc(-c3cccs3)nc3ccccc23)c1	99	99	88*	2	41	68*
Cc1cc2nc(-c3ccc(Cl)cc3)c(CC3CCCCC3)n2c(C)c1Br	.	102	.	.	.	.
CCCCN(CC)C(=O)c1cc2c(=O)n3cccc(C)c3nc2s1	.	99	28	6	.	.
NC(=O)c1cc2ccccc2o/c1=N\NC(=O)c1ccncc1	104	93	127*	0	137*	15*
CC(C)(C)c1ccc(CC(=O)N2CCC2(C)C(=O)Nc2cnc3ccccc3c2)cc1 (stereo not drawn)	.	93	.	-1	.	.
Cc1cccc(-n2c(SCC(=O)N(C)C3CCS(=O)(=O)C3)nc3ccccc3c2=O)c1C (stereo not drawn)	.	101	-1	1	.	.
COc1ccc(NC(=O)c2oc3ccccc3c2NC(=O)C2CC2)cc1OC	.	92	12	2	.	.
O=C1c2ccccc2NC(c2ccccc2Cl)N1N=C1CCCCCC1 (stereo not drawn)	104	103	17	4	.	.
O=C(Nc1ccccc1C(=O)N/N=C/c1ccco1)c1ccc(Cl)cc1	118	101	87*	1	94*	30*
Clc1ccc(-n2nnc(-c3cccnc3)n2)cc1Cl	.	101	112*	2	135*	38*
NC(=O)c1c(NC(=O)Cc2ccccc2)sc2c1CCN(Cc1ccccc1)C2	.	95	-5	0	.	.
COc1ccc(NC(=O)Nc2cccnc2)c(OC)c1	98	93	91*	-1	115*	12*
CCN(CC)CCN1CCn2c3c(c4cc(C)ccc42)CCCC31 (stereo not drawn)	105	104	15	1	.	.
COc1ccc(-c2csc(C(NC(C)=O)c3ccccc3)n2)cc1 (stereo not drawn)	.	94	.	0	.	.
O=[N+]([O-])c1cccc(NC(=S)N2CCc3ccccc3C2)c1	102	95	105*	1	92*	54*
O=C(NC(=S)Nc1ccccc1N1CCCC1)c1ccco1	.	99	169*	3	124*	31*
Nc1ccc(-n2nnnc2CN2CCOCC2)cc1	97	95	3	1	.	.
Nc1nc(-c2ccc(Br)cc2)cs1	99	93	9	4	.	.
COc1cccc(C(=O)Nc2ccc3[nH]ncc3c2)c1OC	.	101	92*	1	68*	12*
C/C(=N\Nc1cc(N2CCOCC2)ncn1)c1ccccc1	.	95	89*	5	26	50*
CN=c1scc(C)n1/N=C/c1cc(Br)c(O)c(Br)c1	91	95	118*	2	110*	14*
CCOc1ccccc1NC(=O)C(=O)NCCC1=CCCCC1	90	96	6	2	.	.
COCCCNC(=S)Nc1c(C)cc(C)cc1C	.	96	0	-1	.	.
Cc1cccc(N2C(=O)CN=C2Nc2nc(C)cc(C)n2)c1	96	95	92*	0	82*	25*
C=CCn1c(=N)n(CC(=O)c2ccc(Br)cc2)c2ccccc21	.	95	86*	1	96*	31*
C/C(=N\NC(=O)c1nnn(-c2nonc2N)c1CSc1ccc(C)cc1)c1cccnc1	.	96	.	2	.	.
CC(=CC(=O)c1ccccc1)c1ccccc1	.	100	.	1	.	.
O=c1c2ccccc2nc(-c2ccc(Br)cc2)n1Cc1ccccc1	95	96	3	4	.	.
